Test results taken from ChEMBL document CHEMBL2021927, “Synthesis and evaluation of the cytotoxicities of tetraindoles: observation that the 5-hydroxy tetraindole (SK228) induces G₂ arrest and apoptosis in human breast cancer cells” (J Med Chem, 2012).
Active and inactive are the calls of the source. No cut-off for these calls is given here.

Key:
[1] = Growth inhibition of human Detroit 551 cells at 20 uM after 48 hrs by MTT assay; assay type: cell-based; details: read-out: GI
Outline: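 MTT viability assay with 48 h exposure at a single 20 μM concentration. Result given as percent inhibition of cell growth; n = 3.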

[2] = Selectivity ratio of IC50 for human MT10 cells to IC50 for human SW620 cells; assay type: ADME, cell-based, SW-620; details: MT10 cells and SW620 cells
Outline: (§1)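 Ratio of the IC50 in normal M10 cells to the IC50 in each cancer line. […] The paper reports the fold difference as the normal-cell to tumour-cell IC50 ratio.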

[3] = Selectivity ratio of IC50 for human MT10 cells to IC50 for human U87MG cells; assay type: ADME, cell-based, U-87MG ATCC; details: MT10 cells and U87MG cells, read-out: Ratio IC50; outline: as §1
[4] = system: MDA-MB-231; experiment: Selectivity ratio of IC50 for human MT10 cells to IC50 for human MDA-MB-231 cells; outline: as §1
[5] = system: MDA-MB-468; experiment: Selectivity ratio of IC50 for human Detroit 551 cells to IC50 for human MDA-MB-468 cells
[6] = system: Detroit 551; experiment: Selectivity ratio of IC50 for human Detroit 551 cells to IC50 for human A549 cells
[7] = system: MCF7; experiment: Selectivity ratio of IC50 for human Detroit 551 cells to IC50 for human MCF7 cells
[8] = system: MDA-MB-231; experiment: Cell cycle arrest in human MDA-MB-231 cells at accumulation at G1 phase at 0.8 uM after 24 hrs by propidium iodide staining-based flow cytometric analysis (reference value: 48%); assay type: functional
[9] = system: MDA-MB-231; experiment: Cell cycle arrest in human MDA-MB-231 cells at accumulation at S phase at 0.8 uM after 24 hrs by propidium iodide staining-based flow cytometric analysis (reference value: 20%); assay type: functional
[10] = system: MDA-MB-231; experiment: Cell cycle arrest in human MDA-MB-231 cells at accumulation at subG1 phase at 0.8 uM after 48 hrs by propidium iodide staining-based flow cytometric analysis (reference value: 3%); assay type: functional
[11] = system: MDA-MB-231; experiment: Increase in cdc2 phosphorylation at Tyr15 expression in human MDA-MB-231 cells after 48 hrs by Western blot analysis; assay type: functional, cell-based
Outline: (§2)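 MDA-MB-231 cells treated with 0.2, 0.4 or 0.8 μM for 24 and 48 h. Attached and floating cells were lysed in RIPA-type buffer with protease inhibitors, and protein was quantified by BCA. Equal protein was run on 10%/15% SDS-PAGE and transferred to nitrocellulose. Blots were probed 1 h at room temperature for phospho-cdc2, cyclin B1, caspase-3, bak/bcl-2 or actin loading control, with HRP secondary and ECL detection.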

[12] = system: MDA-MB-231; experiment: Induction of apoptosis in human MDA-MB-231 cells assessed as increase in early apoptotic cells at 0.4 uM by annexinV propidium iodide staining-based flow cytometric analysis; assay type: functional, cell-based; details: TDE = time-dependent effect
Outline: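 MDA-MB-231 cells treated with 0.4 μM, washed twice in PBS and stained with annexin V-FITC/propidium iodide. Populations scored as viable (both negative), early apoptotic (annexin V positive, PI negative) or late apoptotic/dead (both positive).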

[13] = system: MDA-MB-231; experiment: Induction of apoptosis in human MDA-MB-231 cells assessed as DNA ladder formation at 0.4 to 1.6 uM after 48 hrs by agarose gel electrophoretic analysis; assay type: functional, cell-based
Outline: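 MDA-MB-231 cells seeded at 1 × 10^6 per dish, treated 24 h later with 0, 0.4, 0.8, 1.2 or 1.6 μM or DMSO for 48 h at 37 °C, 5% CO2. Cells lysed in TE buffer with 0.25% NP40 (pH 7.5). Lysate digested with RNase A then proteinase K, each 1 h at 37 °C. DNA resolved on 1.8% agarose gel.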

[14] = system: MDA-MB-231; experiment: Induction of apoptosis in human MDA-MB-231 cells assessed as bcl-2 protein level after 24 to 48 hrs by Western blot analysis; assay type: functional, cell-based; outline: as §2
[15] = system: MDA-MB-231; experiment: Growth inhibition of human MDA-MB-231 cells after 48 hrs by MTT assay; assay type: functional, cell-based

IC50 ([15]; MDA-MB-231, 48 h): 450 nM
Compound: Oc1ccc2[nH]cc(C(c3ccc(C(c4c[nH]c5ccc(O)cc45)c4c[nH]c5ccc(O)cc45)cc3)c3c[nH]c4ccc(O)cc34)c2c1
inhibition at 48 h, 20 µM [1]: 47%
selectivity ratio [2]: 5.9
selectivity ratio [3]: 2
Ratio IC50 [4]: 12.9
Ratio IC50 [5]: > 24
Ratio IC50 [6]: > 6.9
Ratio IC50 [7]: > 22.7
Activity [8]: 31%
Activity [9]: 23%
Activity [10]: 21%
Activity [11]: Dose-dependent effect
Activity [12]: tde
Activity [13]: Active
Activity [14]: Dose-dependent effect
inhibition [15]: Dose-dependent effect
